Test results: ChEMBL document CHEMBL1129060, “N6,C8-distributed adenosine derivatives as partial agonists for adenosine A1 receptors” (J Med Chem, 1996); call rule not given here
Several values for one entry are separate records, joined by “and”; a condition that tells them apart may be missing. Equal values may be shown once.

How the values were obtained:
[1] = system: Rattus norvegicus; assay: Effect on heart rate was measured after intravenous administration (4.8 mg/kg) in rat; type: functional
Summary of the method: (§1)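 Conscious, free-ranging, normotensive male SPF Wistar rats (200-250 g). Intravenous infusion in 20% (v/v) DMSO/water; vehicle-only controls. Arterial catheter; 30 min accommodation. Heart rate and arterial blood pressure recorded continuously from 15 min before dosing (baseline) through 5.5 h. Dosing done between 10:00 and 11:00 a.m. Values given as means ± SE.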

[2] = system: Rattus norvegicus; assay: Mean arterial pressure was recorded in conscious, normo tensive and unrestrained rats that received an intravenous infusion of drugs at a dose of 4.8 mg/kg; type: functional, Artery; summary of the method: as §1
[3] = system: Rattus norvegicus; assay: Maximum reduction heart rate of rat at a dose of 4.8 mg/kg; type: functional; summary of the method: as §1
[4] = target: Adenosine A2 receptor (Rattus norvegicus, UniProt P29276+P30543); assay: Displacement of [3H]-CGS- 21680 from Adenosine A2 receptor of rat striatal membranes; type: cell membranes, Membrane
[5] = target: T1, Adenosine receptor A1 (Rattus norvegicus, UniProt P25099); assay: Displacement of [3H]DPCPX (without GTP) from Adenosine A1 receptor of rat cortical membrane
T1 sequence (P25099 whole entry): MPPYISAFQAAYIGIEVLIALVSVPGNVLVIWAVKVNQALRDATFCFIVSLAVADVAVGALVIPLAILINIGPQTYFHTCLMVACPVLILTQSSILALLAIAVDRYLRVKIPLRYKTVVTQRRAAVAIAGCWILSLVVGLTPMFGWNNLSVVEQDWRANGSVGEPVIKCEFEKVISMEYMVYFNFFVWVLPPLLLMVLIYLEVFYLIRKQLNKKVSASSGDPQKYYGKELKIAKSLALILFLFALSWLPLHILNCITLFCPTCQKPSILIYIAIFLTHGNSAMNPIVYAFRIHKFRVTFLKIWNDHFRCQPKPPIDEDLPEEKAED
Summary of the method: (§2)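 Rat cerebral cortex membranes, antagonist radioligand [3H]DPCPX, displacement run both with and without 1 mM GTP. Apparent Ki derived under each condition; their ratio gives the GTP shift. Two to three independent experiments, each in duplicate.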

[6] = target: T1, Adenosine receptor A1; assay: Displacement of [3H]DPCPX (with GTP) from Adenosine A1 receptor of rat cortical membrane; summary of the method: as §2
[7] = target: T2, Adenosine receptor A1 (Rattus norvegicus) (UniProt P25099); assay: Relative affinities for rat Adenosine A1 receptor in the presence and absence of GTP
T2 sequence (whole entry): T1 sequence (P25099 whole entry)
Summary of the method: (§3)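 Rat cortical membranes. [3H]DPCPX displacement run with and without 1 mM GTP. The GTP shift is the ratio of apparent Ki with GTP to Ki without GTP. Data from two to three independent experiments, each in duplicate.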

[8] = system: Rattus norvegicus; assay: Maximum reduction heart rate of rat at a dose of 8.0 mg/kg; type: functional
Summary of the method: (§4)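 Adult male SPF Wistar rats (200-250 g), conscious, free-ranging, arterial catheter. 30 min accommodation, then 15 min baseline recording before i.v. infusion in 20% (v/v) DMSO/water. Arterial pressure and heart rate monitored continuously for 5.5 h. Vehicle-only controls; dosing 10:00-11:00 a.m. Maximum reduction from pre-administration level reported as mean ± SE.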

[9] = system: Rattus norvegicus; assay: Effect on heart rate was measured after intravenous administration (8 mg/kg) in rat; type: functional; summary of the method: as §4
[10] = system: Rattus norvegicus; assay: Mean arterial pressure was recorded in conscious, normo tensive and unrestrained rats that received an intravenous infusion of drugs at a dose of 8 mg/kg; type: functional, Artery; summary of the method: as §4
[11] = target: T1, Adenosine receptor A1; assay: Binding affinity for adenosine A1 receptor from rat cortical membrane using [3H]DPCPX without GTP; summary of the method: as §3
[12] = system: Rattus norvegicus; assay: Mean arterial pressure was recorded of conscious, normo tensive and unrestrained rats that received an intravenous infusion of drugs at a dose of 0.20 mg/kg; type: functional, Artery; conditions: dose 0.2 mg/kg; summary of the method: as §4
[13] = system: Rattus norvegicus; assay: Maximum reduction heart rate of ratat a dose of 0.20 mg/kg; type: functional; conditions: dose 0.2 mg/kg; summary of the method: as §4
[14] = system: Rattus norvegicus; assay: Maximum reduction heart rate of rat at a dose of 0.20 mg/kg; type: functional; conditions: dose 0.2 mg/kg; summary of the method: as §4

Question: `CCCNc1nc2c(NC3CCCC3)ncnc2n1[C@@H]1O[C@H](CO)[C@@H](O)[C@H]1O` was tested. Which Heart rate [1] did it give?
Answer: Its Heart rate is 344 beats min-1.

Question: And the MAP [2]?
Answer: Its MAP is 90 mmHg.

Question: What about the Reduction [3] of the same compound?
Answer: Its Reduction is 20% and 15%.

Question: What about the Ki [4] of the same compound?
Answer: Its Ki is 7670 nM.

Question: What about the Ki ([5]; read-out: Ki) of the same compound?
Answer: Its Ki is 350 nM.

Question: And the Ki [6]?
Answer: Its Ki is 1050 nM.

Question: What about the GTP shift [7] of the same compound?
Answer: Its GTP shift is 3.

Question: `CNc1ncnc2c1nc(NC1CCCC1)n2[C@@H]1O[C@H](CO)[C@@H](O)[C@H]1O` was tested. Which Ki [4] did it give?
Answer: The Ki was 101000 nM.

Question: What about the Ki ([5]; read-out: Ki) of the same compound?
Answer: The Ki was 5610 nM.

Question: And the Ki [6]?
Answer: The Ki was 15700 nM.

Question: And the GTP shift [7]?
Answer: The GTP shift was 2.8.

Question: For `OC[C@H]1O[C@@H](n2c(NC3CCCC3)nc3c(NC4CCCC4)ncnc32)[C@H](O)[C@@H]1O`, which Reduction [8] is on record?
Answer: The Reduction was 2% and 3%.

Question: And the Heart rate [9]?
Answer: The Heart rate was 329 beats min-1.

Question: What about the MAP [10] of the same compound?
Answer: Its MAP is 94 mmHg.

Question: And the Ki [4]?
Answer: Its Ki is 45500 nM.

Question: And the Ki ([5]; read-out: Ki)?
Answer: The Ki was 1090 nM.

Question: What about the Ki [6] of the same compound?
Answer: The Ki was 1280 nM.

Question: And the GTP shift [7]?
Answer: The GTP shift was 1.2.

Question: What does the source list for `CCNc1ncnc2c1nc(NC1CCCC1)n2[C@@H]1O[C@H](CO)[C@@H](O)[C@H]1O`?
Answer: Ki [4]: 30200 nM; Ki ([5]; read-out: Ki): 310 nM; Ki [6]: 1260 nM; GTP shift [7]: 4.1

Question: How did the Ki [4] turn out when `CCCCNc1nc2c(N)ncnc2n1[C@@H]1O[C@H](CO)[C@@H](O)[C@H]1O` was run?
Answer: Its Ki is 11500 nM.

Question: What about the Ki [6] of the same compound?
Answer: Its Ki is 45500 nM.

Question: What about the GTP shift [7] of the same compound?
Answer: Its GTP shift is 4.

Question: What does the source list for `CCNc1nc2c(N)ncnc2n1C1O[C@H](CO)[C@@H](O)[C@H]1O` (some centres not stated)?
Answer: Ki [4]: 3970 nM; Ki ([5]; read-out: Ki): 6560 nM; Ki [6]: 23800 nM; GTP shift [7]: 3.6

Question: For `CNc1nc2c(NC3CCCC3)ncnc2n1[C@@H]1O[C@H](CO)[C@@H](O)[C@H]1O`, which Heart rate [1] is on record?
Answer: The Heart rate was 334 beats min-1.

Question: What about the MAP [2] of the same compound?
Answer: The MAP was 105 mmHg.

Question: And the Reduction [3]?
Answer: The Reduction was 34% and 50%.

Question: What about the Ki [4] of the same compound?
Answer: Its Ki is 20800 nM.

Question: What about the Ki [11] of the same compound?
Answer: Its Ki is 260 nM.

Question: And the Ki [6]?
Answer: Its Ki is 980 nM.

Question: And the GTP shift [7]?
Answer: Its GTP shift is 3.8.

Question: Which results are given for `CCCNc1nc2c(N)ncnc2n1C1O[C@H](CO)[C@@H](O)[C@H]1O` (some centres not stated)?
Answer: Ki [4]: 4960 nM; Ki ([5]; read-out: Ki): 5960 nM; Ki [6]: 34700 nM; GTP shift [7]: 5.8

Question: For `CCCNc1ncnc2c1nc(NC1CCCC1)n2C1O[C@H](CO)[C@@H](O)[C@H]1O` (some centres not stated), which Ki [4] is on record?
Answer: The Ki was 59400 nM.

Question: And the Ki ([5]; read-out: Ki)?
Answer: Its Ki is 1590 nM.

Question: What about the Ki [6] of the same compound?
Answer: Its Ki is 1760 nM.

Question: What about the GTP shift [7] of the same compound?
Answer: Its GTP shift is 1.1.

Question: Which results are given for `CCCCNc1ncnc2c1nc(NC1CCCC1)n2[C@@H]1O[C@H](CO)[C@@H](O)[C@H]1O`?
Answer: Ki [4]: 35300 nM; Ki ([5]; read-out: Ki): 760 nM; Ki [6]: 860 nM; GTP shift [7]: 1.1

Question: Which results are given for `CCNc1nc2c(NC3CCCC3)ncnc2n1[C@@H]1O[C@H](CO)[C@@H](O)[C@H]1O`?
Answer: Heart rate [1]: 350 beats min-1; MAP [2]: 100 mmHg; Reduction [3]: 25% and 24%; Ki [4]: 10100 nM; Ki ([5]; read-out: Ki): 470 nM; Ki [6]: 1330 nM; GTP shift [7]: 2.8

Question: For `CNc1nc2c(N)ncnc2n1[C@@H]1O[C@H](CO)[C@@H](O)[C@H]1O`, which Ki [4] is on record?
Answer: Its Ki is 1850 nM.

Question: And the Ki ([5]; read-out: Ki)?
Answer: The Ki was 2420 nM.

Question: What about the Ki [6] of the same compound?
Answer: The Ki was 18600 nM.

Question: And the GTP shift [7]?
Answer: Its GTP shift is 7.7.

Question: For `OC[C@H]1O[C@@H](n2cnc3c(NC4CCCC4)ncnc32)[C@H](O)[C@@H]1O` [N6-CYCLOPENTYLADENOSINE], which Heart rate [1] is on record?
Answer: Its Heart rate is 345 beats min-1.

Question: What about the MAP [12] of the same compound?
Answer: The MAP was 109 mmHg.

Question: What about the Reduction [13] of the same compound?
Answer: The Reduction was 54%.

Question: What about the Ki [4] of the same compound?
Answer: The Ki was 580 nM.

Question: What about the Reduction [14] of the same compound?
Answer: Its Reduction is 54%.

Question: `CCCCNc1nc2c(NC3CCCC3)ncnc2n1C1O[C@H](CO)[C@@H](O)[C@H]1O` (some centres not stated) was tested. Which Reduction [8] did it give?
Answer: The Reduction was 8% and 11%.

Question: What about the Heart rate [9] of the same compound?
Answer: Its Heart rate is 348 beats min-1.

Question: What about the MAP [10] of the same compound?
Answer: Its MAP is 94 mmHg.

Question: What about the Ki [4] of the same compound?
Answer: The Ki was 12400 nM.

Question: And the Ki ([5]; read-out: Ki)?
Answer: Its Ki is 500 nM.

Question: What about the Ki [6] of the same compound?
Answer: The Ki was 1130 nM.

Question: What about the GTP shift [7] of the same compound?
Answer: The GTP shift was 2.3.

Question: How did the Ki [5] turn out when `Nc1ncnc2c1nc(NC1CCCC1)n2C1O[C@H](CO)[C@@H](O)[C@H]1O` (some centres not stated) was run?
Answer: The Ki was “Not Active”.
